Laboratory results reported in ChEMBL document CHEMBL1833901, “MDM2-p53 protein-protein interaction inhibitors: a-ring substituted isoindolinones” (Bioorg Med Chem Lett, 2011).
One block for each compound: values may come before it. Calls of active or inactive are those of the source. The calls are words filed in the database; no cut-off is given here.

Columns and labels:
[1] = target: Tumour suppressor p53/oncoprotein Mdm2 (Homo sapiens, UniProt Q00987); assay: Inhibition of human MDM2-p53 interaction after 20 mins by […] method; format: protein assay
SJSA-1 [2] = assay: Growth inhibition of human SJSA1 cells expressing MDM2 by SRB assay; format: functional
In short: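 Growth inhibition assayed in the MDM2-amplified cell line SJSA-1. Values are the mean of at least three determinations ± SE.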

HCT-116 [3] = assay: Growth inhibition of human HCT116 cells expressing MDM2 by SRB assay; format: functional
HCT-116 [4] = assay: Growth inhibition of p53 deficient human HCT116 cells expressing MDM2 by SRB assay; format: functional
A2780 = assay: Growth inhibition of human A2780 cells expressing MDM2 by SRB assay; format: functional
[5] = Growth inhibition of human A2780/CP70 cells expressing isogenically paired p53 mutant by SRB assay; format: functional
SJSA-1 [6] = assay: Increase of MDM2 expression in human SJSA1 cells after 6 hrs by Western blotting; format: functional, cell-based
SJSA-1 [7] = assay: Increase of P53 expression in human SJSA1 cells after 6 hrs by Western blotting; format: functional, cell-based
SJSA-1 [8] = assay: Increase of P21 protein level in human SJSA1 cells after 6 hrs by Western blotting; format: functional, cell-based
SJSA-1 [9] = assay: Increase of P21 protein level in human SJSA1 cells at 5 to 10 uM after 6 hrs by Western blotting; format: functional, cell-based
SJSA-1 [10] = assay: Increase of P53 expression in human SJSA1 cells at 5 to 10 uM after 6 hrs by Western blotting; format: functional, cell-based
SJSA-1 [11] = assay: Increase of MDM2 expression in human SJSA1 cells at 5 to 10 uM after 6 hrs by Western blotting; format: functional, cell-based

Tumour suppressor p53/oncoprotein Mdm2, sequence (P04637 whole entry): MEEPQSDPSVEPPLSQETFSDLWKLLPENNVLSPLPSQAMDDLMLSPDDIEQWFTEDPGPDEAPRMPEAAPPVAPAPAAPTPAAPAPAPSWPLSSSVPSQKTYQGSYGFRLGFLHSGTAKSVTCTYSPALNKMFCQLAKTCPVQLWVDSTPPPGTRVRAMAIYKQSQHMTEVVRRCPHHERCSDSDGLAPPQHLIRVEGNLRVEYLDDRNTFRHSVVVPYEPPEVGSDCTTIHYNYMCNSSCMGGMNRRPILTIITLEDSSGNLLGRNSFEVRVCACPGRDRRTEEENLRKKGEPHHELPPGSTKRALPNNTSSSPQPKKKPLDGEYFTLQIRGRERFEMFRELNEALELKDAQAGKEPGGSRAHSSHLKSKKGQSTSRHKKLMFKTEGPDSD
Tumour suppressor p53/oncoprotein Mdm2, sequence (Q00987 whole entry): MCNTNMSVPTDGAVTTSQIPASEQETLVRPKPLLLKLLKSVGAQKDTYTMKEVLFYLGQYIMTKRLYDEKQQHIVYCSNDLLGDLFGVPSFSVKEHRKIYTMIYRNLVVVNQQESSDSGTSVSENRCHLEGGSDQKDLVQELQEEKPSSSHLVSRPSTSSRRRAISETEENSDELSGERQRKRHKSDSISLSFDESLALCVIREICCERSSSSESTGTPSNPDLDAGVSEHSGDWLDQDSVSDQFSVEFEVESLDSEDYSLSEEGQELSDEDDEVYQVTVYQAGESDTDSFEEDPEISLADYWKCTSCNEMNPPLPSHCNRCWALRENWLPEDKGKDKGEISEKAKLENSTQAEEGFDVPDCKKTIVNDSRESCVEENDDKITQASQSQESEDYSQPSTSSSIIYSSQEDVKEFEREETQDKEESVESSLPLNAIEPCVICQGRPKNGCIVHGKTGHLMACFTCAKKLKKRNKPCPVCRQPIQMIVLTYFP

- IC50 [1]: 9 µM
Structure (SMILES): O=C1c2cccc(Cl)c2C(OCC2(CO)CC2)(c2ccc(Cl)cc2)N1Cc1ccc(S(=O)(=O)C(F)(F)F)cc1 (stereo not drawn)

- IC50 [1]: 3.47 µM
Structure (SMILES): O=C1C2=C(CCCC2)C(OCC2(CO)CC2)(c2ccc(Cl)cc2)N1Cc1ccc([N+](=O)[O-])cc1 (stereo not drawn)

- IC50 [1]: 3.45 µM
Structure (SMILES): CC1=C(C)C(OCC2(CO)CC2)(c2ccc(Cl)cc2)N(Cc2ccccc2)C1=O (stereo not drawn)

- IC50 [1]: 8.9 µM
Structure (SMILES): CCCN1C(=O)C(C)=C(C)C1(OCC1(CO)CC1)c1ccc(Cl)cc1 (stereo not drawn)

- GI50 (SJSA-1 [2]; Homo sapiens, SJSA-1): 0.55 µM
- GI50 (HCT-116 [3]; Homo sapiens, HCT-116): 1.3 µM
- GI50 (HCT-116 [4]; Homo sapiens, HCT-116): 11.8 µM
- GI50 (A2780; Homo sapiens, A2780): 1.19 µM
Structure (SMILES): CC(C)(C)C[C@H]1N[C@@H](C(=O)NCCN2CCOCC2)[C@H](c2cccc(Cl)c2F)[C@@]12C(=O)Nc1cc(Cl)ccc12
- GI50 ([5]; Homo sapiens, A2780/CP70): 15.1 µM

- GI50 (SJSA-1 [2]): 6 µM
- GI50 (HCT-116 [3]): 6 µM
- GI50 (HCT-116 [4]): 14.9 µM
- GI50 (A2780): 4.2 µM
Structure (SMILES): O=C1c2cccc(Cl)c2C(OCC2(CO)CC2)(c2ccc(Cl)cc2)N1Cc1ccc([N+](=O)[O-])cc1 (racemic) [listing 1 of 2 here]
- GI50 [5]: 15.9 µM

Structure (SMILES): O=C1c2cccc(Cl)c2C(OCC2(CO)CC2)(c2ccc(Cl)cc2)N1Cc1ccc([N+](=O)[O-])cc1 (racemic) [listing 2 of 2 here]
- Activity (SJSA-1 [6]): Dose-dependent effect
- Activity (SJSA-1 [7]): Dose-dependent effect
- Activity (SJSA-1 [8]): Dose-dependent effect

- GI50 (SJSA-1 [2]): 12.2 µM
- GI50 (HCT-116 [3]): 12.3 µM
- GI50 (HCT-116 [4]): 14.4 µM
- GI50 (A2780): 7.7 µM
Structure (SMILES): O=C1c2cccc(Cl)c2C(OCC2(CO)CC2)(c2ccc(Cl)cc2)N1Cc1ccc([N+](=O)[O-])cc1 (single isomer, unassigned; (+)) [listing 1 of 2 here]
- GI50 [5]: 14.5 µM

Structure (SMILES): O=C1c2cccc(Cl)c2C(OCC2(CO)CC2)(c2ccc(Cl)cc2)N1Cc1ccc([N+](=O)[O-])cc1 (single isomer, unassigned; (+)) [listing 2 of 2 here]
- Activity (SJSA-1 [9]): inactive
- Activity (SJSA-1 [10]): inactive
- Activity (SJSA-1 [11]): inactive

- GI50 (SJSA-1 [2]): 3.7 µM
- GI50 (HCT-116 [3]): 3.7 µM
- GI50 (HCT-116 [4]; Homo sapiens, HCT-116): 12.5 µM
- GI50 (A2780): 3.3 µM
Structure (SMILES): O=C1c2cccc(Cl)c2C(OCC2(CO)CC2)(c2ccc(Cl)cc2)N1Cc1ccc([N+](=O)[O-])cc1 (single isomer, unassigned; (-)) [listing 1 of 2 here]
- GI50 ([5]; Homo sapiens, A2780/CP70): 13.6 µM

Structure (SMILES): O=C1c2cccc(Cl)c2C(OCC2(CO)CC2)(c2ccc(Cl)cc2)N1Cc1ccc([N+](=O)[O-])cc1 (single isomer, unassigned; (-)) [listing 2 of 2 here]
- Activity (SJSA-1 [6]): Dose-dependent effect
- Activity (SJSA-1 [7]): Dose-dependent effect
- Activity (SJSA-1 [8]): Dose-dependent effect

- GI50 (SJSA-1 [2]; Homo sapiens, SJSA-1): 1.3 µM
- GI50 (HCT-116 [3]; Homo sapiens, HCT-116): 2.1 µM
- GI50 (HCT-116 [4]; Homo sapiens, HCT-116): 25.6 µM
- GI50 (A2780; Homo sapiens, A2780): 1.6 µM
Structure (SMILES): COc1ccc(C2=N[C@@H](c3ccc(Cl)cc3)[C@@H](c3ccc(Cl)cc3)N2C(=O)N2CCNC(=O)C2)c(OC(C)C)c1 [NUTLIN-3]
- GI50 ([5]; Homo sapiens, A2780/CP70): 20.4 µM
